What was measured:
Human betaherpesvirus 5 [1] = experiment: Concentration required for 50% inhibition of HCMV replication was measured using a Plaque reduction assay; assay type: functional, organism-based
In short: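 HFF cells in 24-well dishes infected with about 100 pfu of HCMV (Towne) per cm² cell sheet. After adsorption, compound in growth medium added to duplicate wells at four to eight concentrations. Incubated 7 days at 37 °C, then crystal violet fixing/staining and microscopic plaque counts. IC50 by linear regression of % plaque reduction against log concentration.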

HFF = experiment: Visual cytotoxicity was scored on HFF cells at time of HCMV plaque enumeration; assay type: functional, cell-based; conditions: Homo sapiens
In short: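 Stationary HFF cells from the HCMV plaque assay, not affected by virus, inspected microscopically for cytotoxicity when plaques were counted after 7 days at 37 °C with compound at four to eight concentrations.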

Human alphaherpesvirus 1 = experiment: Antiviral activity was measured by plaque assay against HSV-1 virus by ELISA method; assay type: functional, organism-based
In short: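 HSV-1 (KOS strain) ELISA in BSC-1 cells, 10 000 per well in MEM(E) + 10% calf serum, seeded overnight at 37 °C. Drug in quadruplicate wells plus virus at 100 pfu/well, 3 days at 37 °C. Read-out: HRP-conjugated rabbit anti-HSV-1 antibody with TMB substrate, stopped with H2SO4, absorbance at 450 and 570 nm. IC50 from linear regression of % inhibition against log concentration.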

Human betaherpesvirus 5 [2] = experiment: Concentration required for 90% inhibition of HCMV replication was measured using a yield reduction assay; assay type: functional
In short: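 HFF monolayers in 96-well dishes infected with HCMV (Towne) at moi 0.5 to 1 pfu per cell. Compound serially diluted 1:3, 100 to 0.14 μM, in duplicate. 7 days at 37 °C, then one freeze-thaw cycle. Progeny titred by 1:3 serial dilution onto fresh HFF monolayers with plaque counts. IC90 by regression of % inhibition against log concentration.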

KB = experiment: Inhibition of KB cell growth was determined; assay type: functional, cell-based; conditions: Homo sapiens
In short: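 KB cells seeded at 3000–5000 per well, overnight at 37 °C. Compound added in quadruplicate at six to eight concentrations, 48 h at 37 °C in CO2 (two population doublings). Ethanol fixation, 0.1% crystal violet staining, acidified-ethanol elution, absorbance at 570 nm. IC50 by linear regression against log concentration.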

Row | Compound | IC50 (Human betaherpesvirus 5 [1]) | IC50 (HFF) | IC50 (Human alphaherpesvirus 1) | IC90 (Human betaherpesvirus 5 [2]) | IC50 (KB)
1 | Nc1cc2[nH]c(Cl)nc2cc1I | > 100 µM | > 100 µM | > 100 µM |  | 
2 | O=[N+]([O-])c1cc2[nH]c(Cl)nc2cc1I | 2.8 µM | 10 µM | 25 µM | 7 µM | 
3 | Nc1cc2[nH]c(Cl)nc2cc1[N+](=O)[O-] | > 100 µM | > 100 µM | 90 µM |  | 
4 | Fc1cc2nc(Cl)[nH]c2cc1F | > 100 µM | > 100 µM |  |  | > 100 µM
5 | Clc1nc2cc(I)c(I)cc2[nH]1 | 20 µM | 32 µM |  |  | 
6 | Clc1nc2cc(Br)c(Br)cc2[nH]1 | 8.5 µM | 32 µM | 65 µM |  | 35 µM
7 | OC[C@H]1O[C@@H](n2c(Cl)nc3cc(Cl)c(Cl)cc32)[C@H](O)[C@@H]1O |  |  |  | 1.4 µM | 
8 | OC[C@H]1OC(n2c(Cl)nc3cc(I)c(I)cc32)[C@H](O)[C@@H]1O (some centres not stated) | 2.5 µM | 13 µM | 57 µM | 2.2 µM | 27 µM
9 | Cc1cc2nc(Cl)n(C3O[C@H](CO)[C@@H](O)[C@H]3O)c2cc1C (some centres not stated) | > 100 µM | > 100 µM | > 100 µM |  | > 100 µM
10 | OC[C@H]1OC(n2c(Cl)nc3cc(F)c(F)cc32)[C@H](O)[C@@H]1O (some centres not stated) | > 100 µM | > 100 µM | > 100 µM | 75 µM | > 100 µM
11 | OC[C@H]1OC(n2c(Cl)nc3cc(Br)c(Br)cc32)[C@H](O)[C@@H]1O (some centres not stated) | 3.8 µM | 44 µM | > 100 µM | 1.3 µM | 88 µM
12 | OC[C@H]1OC(n2c(Cl)nc3ccccc32)[C@H](O)[C@@H]1O (some centres not stated) | > 100 µM | > 100 µM |  | > 100 µM | > 100 µM
13 | O=C(O)P(=O)(O)O [FOSCARNET] |  | > 100 µM |  |  | 
14 | Nc1nc2c(ncn2COC(CO)CO)c(=O)[nH]1 [GANCICLOVIR] |  | > 100 µM |  | 1.6 µM | > 100 µM
